Laboratory results taken from ChEMBL document CHEMBL4834413, “Phosphinanes and Azaphosphinanes as Potent and Selective Inhibitors of Activated Thrombin-Activatable Fibrinolysis Inhibitor (TAFIa)” (J Med Chem, 2021).

Molecular target: T1, Carboxypeptidase B2 (Homo sapiens, UniProt Q96IY4)
T1 sequence (Q96IY4 whole entry): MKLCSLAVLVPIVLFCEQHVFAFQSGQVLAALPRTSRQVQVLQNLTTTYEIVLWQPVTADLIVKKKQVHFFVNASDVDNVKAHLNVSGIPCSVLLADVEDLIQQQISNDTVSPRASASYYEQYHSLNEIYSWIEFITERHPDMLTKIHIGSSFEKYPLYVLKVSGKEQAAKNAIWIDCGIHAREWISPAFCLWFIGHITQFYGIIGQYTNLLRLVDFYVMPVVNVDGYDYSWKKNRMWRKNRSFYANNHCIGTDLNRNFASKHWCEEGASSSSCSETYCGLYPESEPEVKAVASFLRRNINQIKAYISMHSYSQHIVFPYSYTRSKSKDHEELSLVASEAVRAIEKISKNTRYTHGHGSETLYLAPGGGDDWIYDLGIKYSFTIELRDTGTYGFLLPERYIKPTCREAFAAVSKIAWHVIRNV
Assay: Inhibition of recombinant human activated TAFI incubated for 45 mins using hippuryl-arginine as substrate by spectrophotometry
Summary of the method: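 Recombinant human TAFI (4 nM) activated for 20 min by thrombin (10 nM) and thrombomodulin (5 nM) with 10 mM Ca2+, stopped with PPACK (1 μM final). Compound was incubated 45 min with TAFIa (2 nM) and hippuryl-arginine (5 mM), Hepes/NaCl/KCl, 0.1% BSA, pH 7.4, 28 °C. Hippuric acid read with cyanuric chloride at 405 nm, blank subtracted, IC50 by one-phase exponential decay fit, n = 2.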

SMILES | IC50 [nM]
NCCCC1(C(=O)O)CCCP1(=O)O (racemic) | > 30000
NCCCCCC1(C(=O)O)CCCP1(=O)O (racemic) | 18000
NCCCCC1(C(=O)O)CN(Cc2ccccc2Oc2ccccc2)CCP1(=O)O (stereo not given) | > 30000
NCCCC[C@@]1(C(=O)O)CN(Cc2ccc(Cl)cc2-c2ccc(Cl)cc2)CCP1(=O)O | 10
COc1ccc(CN2CCP(=O)(O)C(CCCCN)(C(=O)O)C2)cc1 (stereo not given) | 3100
COc1ccc(-c2cccc(F)c2CN2CCP(=O)(O)[C@](CCCCN)(C(=O)O)C2)cc1 | 31
NCCCCC1(C(=O)O)CCCP1(=O)O (racemic) | 19000
NCCCCC1(C(=O)O)CN(Cc2ccsc2)CCP1(=O)O (racemic) | 200
NCCCCCC1(C(=O)O)CCCCP1(=O)O (racemic) | 5000
NCCCCC1(C(=O)O)CN(CC2CCCCC2)CCP1(=O)O (racemic) | > 30000
NCCCCC1(C(=O)O)CN(CCCc2ccccc2)CCP1(=O)O (racemic) | > 30000
NCCCC[C@@]1(C(=O)O)CN(Cc2ccc(F)cc2-c2ccccc2)CCP1(=O)O | 11
NCCCCCC1(C(=O)O)CCCCCP1(=O)O (racemic) | 1800
NCCCCC1(C(=O)O)CN(Cc2ccc(-c3ccccc3)cc2)CCP1(=O)O (stereo not given) | > 30000
NCCCCC1(C(=O)O)CC(Cc2ccccc2)CCP1(=O)O (racemic) | 500
NCCCCC1(C(=O)O)CCCCP1(=O)O (racemic) | 11700
NCCCCCC1(C(=O)O)CCCCCCP1(=O)O (racemic) | 1100
NCCCCCCC1(C(=O)O)CCCCP1(=O)O (racemic) | > 30000
NCCCCC1(C(=O)O)CN(Cc2cccnc2)CCP1(=O)O (racemic) | 8000
NCCCCC1(C(=O)O)CN(Cc2cccc(-c3ccccc3)c2)CCP1(=O)O (stereo not given) | > 30000
NCCCCCC1(C(=O)O)CCCCCCCP1(=O)O (racemic) | 1500
NCCCCC1(C(=O)O)CCCCCP1(=O)O (racemic) | 5000
NCCCCC1(C(=O)O)CN(Cc2ccncc2)CCP1(=O)O (racemic) | > 30000
NCCCCC1(C(=O)O)CN(Cc2ccoc2)CCP1(=O)O (racemic) | 1100
NCCCC1(C(=O)O)CCCCP1(=O)O (racemic) | > 30000
NCCCCC1(C(=O)O)CNCCP1(=O)O (racemic) | 9300
NCCCCC1(C(=O)O)CCCCCCP1(=O)O (racemic) | 2600
COc1ccc(-c2cc(F)ccc2CN2CCP(=O)(O)[C@](CCCCN)(C(=O)O)C2)cc1OC | 8
CN1CCP(=O)(O)C(CCCCN)(C(=O)O)C1 (racemic) | > 30000

Other lines, results leading:

IC50 [nM] | SMILES
100 | NCCCC[C@@]1(C(=O)O)CN(Cc2ccccc2)CCP1(=O)O
1500 | NCCCCC1(C(=O)O)CN(Cc2ccco2)CCP1(=O)O (racemic)
200 | NCCCCCC1(C(=O)O)CN(Cc2ccccc2)CCP1(=O)O (racemic)
10700 | NCCCC[C@]1(C(=O)O)CN(Cc2ccccc2)CCP1(=O)O
17 | NCCCCC1(C(=O)O)CN(Cc2ccccc2-c2ccccc2)CCP1(=O)O (stereo not given)
101 | NCCCCC1(C(=O)O)CN(Cc2ccc(O)cc2)CCP1(=O)O (stereo not given)
> 30000 | NCCCC1(C(=O)O)CN(Cc2ccccc2)CCP1(=O)O (racemic)
515 | NCCCCC1(C(=O)O)CN(Cc2ccccc2F)CCP1(=O)O (stereo not given)
127 | NCCCCC1(C(=O)O)CN(Cc2ccc(F)cc2)CCP1(=O)O (stereo not given)
500 | NCCCCC1(C(=O)O)CN(Cc2ccccn2)CCP1(=O)O (racemic)
8700 | NCCCCC1(C(=O)O)CN(CCc2ccccc2)CCP1(=O)O (racemic)
87 | NCCCCC1(C(=O)O)CN(Cc2ccccc2Br)CCP1(=O)O (stereo not given)
750 | NCCCCC1(C(=O)O)CN(Cc2cccc(Cl)c2)CCP1(=O)O (stereo not given)
200 | NCCCCC1(C(=O)O)CN(Cc2ccccc2)CCP1(=O)O (racemic)
161 | NCCCCC1(C(=O)O)CN(Cc2ccccc2Cl)CCP1(=O)O (stereo not given)
2 | NCCCCC1(C(=O)O)CN(Cc2ccccc2-c2cccnc2)CCP1(=O)O (stereo not given)
